Measured values reported in ChEMBL document CHEMBL1629545, “A morpholino oligomer targeting highly conserved internal ribosome entry site sequence is able to inhibit multiple species of picornavirus” (Antimicrob Agents Chemother, 2008).
Activity calls are given as the source filed them. No cut-off for these calls is given here.

Assays:
HeLa [1] = assay: Cytotoxicity against human HeLa cells at 10 uM by MTS assay; assay type: cell-based
In short: (§1)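 HeLa cells at ~80% confluence, uninfected, exposed to 1–100 μM PPMO or water (mock) in serum-free DMEM-F-12 (1:1) for 24 h. MTS reagent was added for 4 h and absorbance read at 492 nm. Viability was expressed as percent of water-treated cells (set to 100%), averaged over 12 wells.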

SK-N-MC = assay: Cytotoxicity against human SK-N-MC cell at 10 uM after 24 hrs by MTS assay; assay type: cell-based
HeLa [2] = assay: Cytotoxicity against human HeLa cells 10 uM after 24 hrs by MTS assay; assay type: cell-based; in short: as §1
HeLa [3] = assay: Cytotoxicity against human HeLa cells at 10 uM after 48 hrs by MTS assay; assay type: cell-based
In short: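 Time-course viability: uninfected HeLa cells were kept in 10 μM PPMO in DMEM-F-12 and assayed at time points from 10 to 69 h after treatment began. Read-out was the MTS reagent for 4 h with absorbance at 492 nm. Results are given as percent of water-mock cells, each point the mean of 12 wells.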

Vero = assay: Cytotoxicity against African green monkey Vero cells at 10 uM after 24 hrs by MTS assay; assay type: cell-based; conditions: chlorocebus sabaeus
Poliovirus 1 = assay: Antiviral activity against Human poliovirus type 1 infected in Human HeLa cell assessed as inhibition of translation at 10 ug/ml by luciferase reporter gene assay; assay type: functional, organism-based
In short: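 In-cell translation control: HeLa cells electroporated with 20 μg PV1-Luc replicon RNA were placed in medium with 10 μg/ml puromycin at 37°C in 5% CO2. Luciferase in lysates was read by luminometer at hourly time points after transfection. Two experiments were averaged.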

Cc1cn([C@H]2CN(P(=O)(OC[C@@H]3CN(P(=O)(OC[C@@H]4CN(P(=O)(OC[C@@H]5CNC[C@H](n6ccc(N)nc6=O)O5)N(C)C)C[C@H](n5cnc6c(N)ncnc65)O4)N(C)C)C[C@H](n4ccc(N)nc4=O)O3)N(C)C)C[C@@H](COP(=O)(N(C)C)N3C[C@@H](COP(=O)(N(C)C)N4C[C@@H](COP(=O)(N(C)C)N5C[C@@H](COP(=O)(N(C)C)N6C[C@@H](COP(=O)(N(C)C)N7C[C@@H](COP(=O)(N(C)C)N8C[C@@H](COP(=O)(N(C)C)N9C[C@@H](COP(=O)(N(C)C)N%10C[C@@H](COP(=O)(N(C)C)N%11C[C@@H](COP(=O)(N(C)C)N%12C[C@@H](COP(=O)(N(C)C)N%13C[C@@H](COP(=O)(N(C)C)N%14C[C@@H](COP(=O)(N(C)C)N%15C[C@@H](COP(=O)(N(C)C)N%16C[C@@H](COP(=O)(N(C)C)N%17C[C@@H](COP(=O)(N(C)C)N%18C[C@@H](COP(=O)(N(C)C)N%19C[C@@H](COP(=O)(N(C)C)N%20C[C@@H](COP(=O)(N(C)C)N%21C[C@@H](COP(=O)(N(C)C)N%22C[C@@H](COP(=O)(N(C)C)N%23CCN(C(=O)CCNC(=O)CCCCCNC(=O)[C@H](CCCNC(=N)N)NC(=O)CCCCCNC(=O)[C@H](CCCNC(=N)N)NC(=O)[C@H](CCCNC(=N)N)NC(=O)CCCCCNC(=O)[C@H](CCCNC(=N)N)NC(=O)[C@H](CCCNC(=N)N)NC(=O)CCCCCNC(=O)[C@H](CCCNC(=N)N)NC(=O)[C@H](CCCNC(=N)N)NC(=O)CCCCCNC(=O)[C@@H](N)CCCNC(=N)N)CC%23)O[C@@H](n%23ccc(N)nc%23=O)C%22)O[C@@H](n%22cnc%23c(N)ncnc%23%22)C%21)O[C@@H](n%21cnc%22c(N)ncnc%22%21)C%20)O[C@@H](n%20ccc(N)nc%20=O)C%19)O[C@@H](n%19cnc%20c(=O)[nH]c(N)nc%20%19)C%18)O[C@@H](n%18ccc(N)nc%18=O)C%17)O[C@@H](n%17cnc%18c(N)ncnc%18%17)C%16)O[C@@H](n%16cnc%17c(=O)[nH]c(N)nc%17%16)C%15)O[C@@H](n%15ccc(N)nc%15=O)C%14)O[C@@H](n%14ccc(N)nc%14=O)C%13)O[C@@H](n%13cc(C)c(=O)[nH]c%13=O)C%12)O[C@@H](n%12cnc%13c(=O)[nH]c(N)nc%13%12)C%11)O[C@@H](n%11cnc%12c(=O)[nH]c(N)nc%12%11)C%10)O[C@@H](n%10cnc%11c(N)ncnc%11%10)C9)O[C@@H](n9ccc(N)nc9=O)C8)O[C@@H](n8ccc(N)nc8=O)C7)O[C@@H](n7cnc8c(N)ncnc87)C6)O[C@@H](n6ccc(N)nc6=O)C5)O[C@@H](n5ccc(N)nc5=O)C4)O[C@@H](n4cnc5c(=O)[nH]c(N)nc54)C3)O2)c(=O)[nH]c1=O (stereo partly specified)
Activity (HeLa [1]): Non-toxic | Activity (SK-N-MC): Non-toxic | Activity (HeLa [2]): Toxic | Activity (HeLa [3]): Toxic | Activity (Vero): Non-toxic | Activity (Poliovirus 1): inactive
